Assay results reported in ChEMBL document CHEMBL2413013, “Triplex-forming ability of oligonucleotides containing 1-aryl-1,2,3-triazole nucleobases linked via a two atom-length spacer” (Bioorg Med Chem, 2013).

Tests used:
[1] = Binding affinity to hairpin double stranded DNA AT base pair in sodium cacodylate buffer at pH 6.8 assessed as triplex-forming ability measuring melting temperature after by UV melting experiment
Procedure, shortened: (§1)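 TFO and hairpin dsDNA target, each strand at 1.89 μM final, in 10 mM sodium cacodylate (pH 6.8) with 100 mM KCl and 50 mM MgCl₂. Annealed in boiling water, then cooled slowly to 5 °C. Melting was followed at 260 nm from 5 to 90 °C at 0.5 °C/min. Tm was taken by the two-point average method, mean of three independent runs.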

[2] = Binding affinity to hairpin double stranded DNA GC base pair in sodium cacodylate buffer at pH 6.8 assessed as triplex-forming ability measuring melting temperature after by UV melting experiment; procedure, shortened: as §1
[3] = Binding affinity to hairpin double stranded DNA CG base pair in sodium cacodylate buffer at pH 6.8 assessed as triplex-forming ability measuring melting temperature after by UV melting experiment; procedure, shortened: as §1
[4] = Binding affinity to hairpin double stranded DNA TA base pair in sodium cacodylate buffer at pH 6.8 assessed as triplex-forming ability measuring melting temperature after by UV melting experiment; procedure, shortened: as §1

Row | Tm [1] [°C] | Tm [2] [°C] | Tm [3] [°C] | Tm [4] [°C] | SMILES
1 | 23 | 23 | 25 | 22 | Cc1cn([C@H]2C[C@H](O[PH](OCCC#N)(OC[C@H]3O[C@@H](n4cc(C)c(=O)[nH]c4=O)C[C@@H]3O[PH](OCCC#N)(OC[C@H]3O[C@@H](n4cc(C)c(=O)[nH]c4=O)C[C@@H]3O[PH](OCCC#N)(OC[C@H]3O[C@@H](n4cc(C)c(=O)[nH]c4=O)C[C@@H]3O[PH](OCCC#N)(OC[C@H]3O[C@@H](n4cc(C)c(=O)[nH]c4=O)C[C@@H]3O[PH](OCCC#N)(OC(C)[C@H]3O[C@@H](n4ccc(N)nc4=O)C[C@@H]3O[PH](OCCC#N)(OC[C@H]3O[C@@H](n4cc(C)c(=O)[nH]c4=O)C[C@@H]3O[PH](OCCC#N)(OC[C@H]3O[C@@H](OCc4cn(-c5cccc(CO)c5)nn4)C[C@@H]3OP(=O)(O)OC[C@H]3O[C@@H](n4cc(C)c(=O)[nH]c4=O)C[C@@H]3O[PH](OCCC#N)(OC(C)[C@H]3O[C@@H](n4ccc(N)nc4=O)C[C@@H]3O[PH](OCCC#N)(OC[C@H]3O[C@@H](n4cc(C)c(=O)[nH]c4=O)C[C@@H]3O[PH](OCCC#N)(OC(C)[C@H]3O[C@@H](n4ccc(N)nc4=O)C[C@@H]3O[PH](OCCC#N)(OC[C@H]3O[C@@H](n4cc(C)c(=O)[nH]c4=O)C[C@@H]3O[PH](OCCC#N)(OC(C)[C@H]3O[C@@H](n4ccc(N)nc4=O)C[C@@H]3O[PH](OCCC#N)(OC[C@H]3O[C@@H](n4cc(C)c(=O)[nH]c4=O)C[C@@H]3O)N(C(C)C)C(C)C)N(C(C)C)C(C)C)N(C(C)C)C(C)C)N(C(C)C)C(C)C)N(C(C)C)C(C)C)N(C(C)C)C(C)C)N(C(C)C)C(C)C)N(C(C)C)C(C)C)N(C(C)C)C(C)C)N(C(C)C)C(C)C)N(C(C)C)C(C)C)N(C(C)C)C(C)C)N(C(C)C)C(C)C)[C@@H](CO)O2)c(=O)[nH]c1=O (stereo not given in full)
2 | 20 | 19 | 22 | 18 | Cc1cn([C@H]2C[C@H](O[PH](OCCC#N)(OC[C@H]3O[C@@H](n4cc(C)c(=O)[nH]c4=O)C[C@@H]3O[PH](OCCC#N)(OC[C@H]3O[C@@H](n4cc(C)c(=O)[nH]c4=O)C[C@@H]3O[PH](OCCC#N)(OC[C@H]3O[C@@H](n4cc(C)c(=O)[nH]c4=O)C[C@@H]3O[PH](OCCC#N)(OC[C@H]3O[C@@H](n4cc(C)c(=O)[nH]c4=O)C[C@@H]3O[PH](OCCC#N)(OC(C)[C@H]3O[C@@H](n4ccc(N)nc4=O)C[C@@H]3O[PH](OCCC#N)(OC[C@H]3O[C@@H](n4cc(C)c(=O)[nH]c4=O)C[C@@H]3O[PH](OCCC#N)(OC[C@H]3O[C@@H](CCc4cn(-c5ccccc5O)nn4)C[C@@H]3OP(=O)(O)OC[C@H]3O[C@@H](n4cc(C)c(=O)[nH]c4=O)C[C@@H]3O[PH](OCCC#N)(OC(C)[C@H]3O[C@@H](n4ccc(N)nc4=O)C[C@@H]3O[PH](OCCC#N)(OC[C@H]3O[C@@H](n4cc(C)c(=O)[nH]c4=O)C[C@@H]3O[PH](OCCC#N)(OC(C)[C@H]3O[C@@H](n4ccc(N)nc4=O)C[C@@H]3O[PH](OCCC#N)(OC[C@H]3O[C@@H](n4cc(C)c(=O)[nH]c4=O)C[C@@H]3O[PH](OCCC#N)(OC(C)[C@H]3O[C@@H](n4ccc(N)nc4=O)C[C@@H]3O[PH](OCCC#N)(OC[C@H]3O[C@@H](n4cc(C)c(=O)[nH]c4=O)C[C@@H]3O)N(C(C)C)C(C)C)N(C(C)C)C(C)C)N(C(C)C)C(C)C)N(C(C)C)C(C)C)N(C(C)C)C(C)C)N(C(C)C)C(C)C)N(C(C)C)C(C)C)N(C(C)C)C(C)C)N(C(C)C)C(C)C)N(C(C)C)C(C)C)N(C(C)C)C(C)C)N(C(C)C)C(C)C)N(C(C)C)C(C)C)[C@@H](CO)O2)c(=O)[nH]c1=O (stereo not given in full)
3 | 19 | 19 | 23 | 22 | Cc1cn([C@H]2C[C@H](O[PH](OCCC#N)(OC[C@H]3O[C@@H](n4cc(C)c(=O)[nH]c4=O)C[C@@H]3O[PH](OCCC#N)(OC[C@H]3O[C@@H](n4cc(C)c(=O)[nH]c4=O)C[C@@H]3O[PH](OCCC#N)(OC[C@H]3O[C@@H](n4cc(C)c(=O)[nH]c4=O)C[C@@H]3O[PH](OCCC#N)(OC[C@H]3O[C@@H](n4cc(C)c(=O)[nH]c4=O)C[C@@H]3O[PH](OCCC#N)(OC(C)[C@H]3O[C@@H](n4ccc(N)nc4=O)C[C@@H]3O[PH](OCCC#N)(OC[C@H]3O[C@@H](n4cc(C)c(=O)[nH]c4=O)C[C@@H]3O[PH](OCCC#N)(OC[C@H]3O[C@@H](CCc4cn(-c5ccc(CO)cc5)nn4)C[C@@H]3OP(=O)(O)OC[C@H]3O[C@@H](n4cc(C)c(=O)[nH]c4=O)C[C@@H]3O[PH](OCCC#N)(OC(C)[C@H]3O[C@@H](n4ccc(N)nc4=O)C[C@@H]3O[PH](OCCC#N)(OC[C@H]3O[C@@H](n4cc(C)c(=O)[nH]c4=O)C[C@@H]3O[PH](OCCC#N)(OC(C)[C@H]3O[C@@H](n4ccc(N)nc4=O)C[C@@H]3O[PH](OCCC#N)(OC[C@H]3O[C@@H](n4cc(C)c(=O)[nH]c4=O)C[C@@H]3O[PH](OCCC#N)(OC(C)[C@H]3O[C@@H](n4ccc(N)nc4=O)C[C@@H]3O[PH](OCCC#N)(OC[C@H]3O[C@@H](n4cc(C)c(=O)[nH]c4=O)C[C@@H]3O)N(C(C)C)C(C)C)N(C(C)C)C(C)C)N(C(C)C)C(C)C)N(C(C)C)C(C)C)N(C(C)C)C(C)C)N(C(C)C)C(C)C)N(C(C)C)C(C)C)N(C(C)C)C(C)C)N(C(C)C)C(C)C)N(C(C)C)C(C)C)N(C(C)C)C(C)C)N(C(C)C)C(C)C)N(C(C)C)C(C)C)[C@@H](CO)O2)c(=O)[nH]c1=O (stereo not given in full)
4 | 18 | 19 | 21 | 17 | Cc1cn([C@H]2C[C@H](O[PH](OCCC#N)(OC[C@H]3O[C@@H](n4cc(C)c(=O)[nH]c4=O)C[C@@H]3O[PH](OCCC#N)(OC[C@H]3O[C@@H](n4cc(C)c(=O)[nH]c4=O)C[C@@H]3O[PH](OCCC#N)(OC[C@H]3O[C@@H](n4cc(C)c(=O)[nH]c4=O)C[C@@H]3O[PH](OCCC#N)(OC[C@H]3O[C@@H](n4cc(C)c(=O)[nH]c4=O)C[C@@H]3O[PH](OCCC#N)(OC(C)[C@H]3O[C@@H](N4C=CC(N)=N[C@@H]4O)C[C@@H]3O[PH](OCCC#N)(OC[C@H]3O[C@@H](n4cc(C)c(=O)[nH]c4=O)C[C@@H]3O[PH](OCCC#N)(OC[C@H]3O[C@@H](OCc4cn(-c5ccccc5C(N)=O)nn4)C[C@@H]3OP(=O)(O)OC[C@H]3O[C@@H](n4cc(C)c(=O)[nH]c4=O)C[C@@H]3O[PH](OCCC#N)(OC(C)[C@H]3O[C@@H](n4ccc(N)nc4=O)C[C@@H]3O[PH](OCCC#N)(OC[C@H]3O[C@@H](n4cc(C)c(=O)[nH]c4=O)C[C@@H]3O[PH](OCCC#N)(OC(C)[C@H]3O[C@@H](n4ccc(N)nc4=O)C[C@@H]3O[PH](OCCC#N)(OC[C@H]3O[C@@H](n4cc(C)c(=O)[nH]c4=O)C[C@@H]3O[PH](OCCC#N)(OC(C)[C@H]3O[C@@H](n4ccc(N)nc4=O)C[C@@H]3O[PH](OCCC#N)(OC[C@H]3O[C@@H](n4cc(C)c(=O)[nH]c4=O)C[C@@H]3O)N(C(C)C)C(C)C)N(C(C)C)C(C)C)N(C(C)C)C(C)C)N(C(C)C)C(C)C)N(C(C)C)C(C)C)N(C(C)C)C(C)C)N(C(C)C)C(C)C)N(C(C)C)C(C)C)N(C(C)C)C(C)C)N(C(C)C)C(C)C)N(C(C)C)C(C)C)N(C(C)C)C(C)C)N(C(C)C)C(C)C)[C@@H](CO)O2)c(=O)[nH]c1=O (stereo not given in full)
5 | 21 | 23 | 25 | 23 | Cc1cn([C@H]2C[C@H](O[PH](OCCC#N)(OC[C@H]3O[C@@H](n4cc(C)c(=O)[nH]c4=O)C[C@@H]3O[PH](OCCC#N)(OC[C@H]3O[C@@H](n4cc(C)c(=O)[nH]c4=O)C[C@@H]3O[PH](OCCC#N)(OC[C@H]3O[C@@H](n4cc(C)c(=O)[nH]c4=O)C[C@@H]3O[PH](OCCC#N)(OC[C@H]3O[C@@H](n4cc(C)c(=O)[nH]c4=O)C[C@@H]3O[PH](OCCC#N)(OC(C)[C@H]3O[C@@H](n4ccc(N)nc4=O)C[C@@H]3O[PH](OCCC#N)(OC[C@H]3O[C@@H](n4cc(C)c(=O)[nH]c4=O)C[C@@H]3O[PH](OCCC#N)(OC[C@H]3O[C@@H](OCc4cn(-c5cccc(NC(N)=O)c5)nn4)C[C@@H]3OP(=O)(O)OC[C@H]3O[C@@H](n4cc(C)c(=O)[nH]c4=O)C[C@@H]3O[PH](OCCC#N)(OC(C)[C@H]3O[C@@H](n4ccc(N)nc4=O)C[C@@H]3O[PH](OCCC#N)(OC[C@H]3O[C@@H](n4cc(C)c(=O)[nH]c4=O)C[C@@H]3O[PH](OCCC#N)(OC(C)[C@H]3O[C@@H](n4ccc(N)nc4=O)C[C@@H]3O[PH](OCCC#N)(OC[C@H]3O[C@@H](n4cc(C)c(=O)[nH]c4=O)C[C@@H]3O[PH](OCCC#N)(OC(C)[C@H]3O[C@@H](n4ccc(N)nc4=O)C[C@@H]3O[PH](OCCC#N)(OC[C@H]3O[C@@H](n4cc(C)c(=O)[nH]c4=O)C[C@@H]3O)N(C(C)C)C(C)C)N(C(C)C)C(C)C)N(C(C)C)C(C)C)N(C(C)C)C(C)C)N(C(C)C)C(C)C)N(C(C)C)C(C)C)N(C(C)C)C(C)C)N(C(C)C)C(C)C)N(C(C)C)C(C)C)N(C(C)C)C(C)C)N(C(C)C)C(C)C)N(C(C)C)C(C)C)N(C(C)C)C(C)C)[C@@H](CO)O2)c(=O)[nH]c1=O (stereo not given in full)
